Assay results from ChEMBL document CHEMBL3098025, “Optimization of potency and pharmacokinetics of tricyclic indole derived inhibitors of HCV NS5B polymerase. Identification of ester prodrugs with improved oral pharmacokinetics” (Bioorg Med Chem, 2014).

Assays:
[1] = AUC (0 to 6 hrs) in Sprague-Dawley rat at 10 mg/kg, po; format: ADME, organism-based; set-up: time < 6 hr, dose 10 mg/kg, route oral; details: plasma
In short: (§1)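 Sprague Dawley rats received esters orally at 10 mg/kg in 0.4% methylcellulose, given as trifluoroacetate salts. Plasma levels of both the intact ester prodrug and the acid metabolite were measured. AUC was integrated over 0–6 h after dosing.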

[2] = Inhibition of HCV1b NS5B polymerase; set-up: species or system Hepatitis C virus subtype 1b
[3] = system: Hepatitis C virus; assay: Antiviral activity against HCV1b assessed as inhibition of viral replication; format: functional, organism-based, Hepacivirus hominis; details: genotype 1b
In short: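 In the cell-based HCV replicon assay, viral RNA levels were measured. EC50 is the concentration giving a 50% reduction in replicon RNA.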

[4] = system: Rattus norvegicus; assay: Prodrug conversion in Sprague-Dawley rat assessed as AUC (0 to 24 hrs) of 4-Fluoro-6-((6-fluoro-1H-indazol-5-yl)methyl)-8-(2-oxo-1,2-dihydropyridin-3-yl)-6H-furo[2,3-e]indole-7-carboxylic acid level at 10 mg/kg, po; format: ADME, organism-based; set-up: time < 24 hr, dose 10 mg/kg, route oral; details: in vivo
In short: (§2)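 Dimethylaminoethyl ester prodrugs were dosed orally to rats at 10 mg/kg in 0.4% methylcellulose.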

[5] = system: Cynomolgus monkey; assay: Prodrug conversion in cynomolgus monkey assessed as AUC (0 to 24 hrs) of 4-Fluoro-6-((6-fluoro-1H-indazol-5-yl)methyl)-8-(2-oxo-1,2-dihydropyridin-3-yl)-6H-furo[2,3-e]indole-7-carboxylic acid level at 3 mg/kg, po; format: ADME, organism-based, Macaca fascicularis; set-up: time < 24 hr, dose 3 mg/kg, route oral; details: in vivo
[6] = system: Rattus norvegicus; assay: Prodrug conversion in Sprague-Dawley rat assessed as AUC (0 to 6 hrs) of parent compound level at 10 mg/kg, po; format: ADME, organism-based; set-up: time < 6 hr, dose 10 mg/kg, route oral; details: in vivo; in short: as §1
[7] = system: Rattus norvegicus; assay: Prodrug conversion in Sprague-Dawley rat assessed as AUC (0 to 6 hrs) of 6-((6-Chloro-1H-benzo[d]imidazol-5-yl)methyl)-4-fluoro-8-(2-oxo-1,2-dihydropyridin-3-yl)-6H-furo[2,3-e]indole-7-carboxylic acid level at 10 mg/kg, po; format: ADME, organism-based; set-up: time < 6 hr, dose 10 mg/kg, route oral; details: in vivo; in short: as §1
[8] = system: Cynomolgus monkey; assay: Prodrug conversion in cynomolgus monkey assessed as AUC (0 to 24 hrs) of 6-((6-Chloro-1H-benzo[d]imidazol-5-yl)methyl)-4-fluoro-8-(2-oxo-1,2-dihydropyridin-3-yl)-6H-furo[2,3-e]indole-7-carboxylic acid level at 3 mg/kg, po; format: ADME, organism-based, Macaca fascicularis; set-up: time < 24 hr, dose 3 mg/kg, route oral; details: in vivo
[9] = system: Rattus norvegicus; assay: Prodrug conversion in Sprague-Dawley rat assessed as AUC (0 to 24 hrs) of 6-((6-Chloro-1H-benzo[d]imidazol-5-yl)methyl)-4-fluoro-8-(2-oxo-1,2-dihydropyridin-3-yl)-6H-furo[2,3-e]indole-7-carboxylic acid level at 10 mg/kg, po; format: ADME, organism-based; set-up: time < 24 hr, dose 10 mg/kg, route oral; details: in vivo; in short: as §2
[10] = system: Liver microsome; assay: Drug metabolism in human liver microsomes assessed as formation of 8-(1H-pyrrol-2-yl)-6H-furo[2,3-e]indole-7-carboxylic acid; format: ADME
[11] = system: Liver microsome; assay: Drug metabolism in human liver microsomes assessed as formation of 2-((R)-2-((S)-4-amino-4-carboxybutanamido)-3-(carboxymethylamino)-3-oxopropylthio)-6-(2,5-difluorobenzyl)-3-hydroxy-8-(2-oxo-1,2-dihydropyridin-3-yl)-3,6-dihydro-2H-furo[2,3-e]indole-7-carboxylic acid in presence of glutathione; format: ADME
[12] = system: Liver microsome; assay: Drug metabolism in human liver microsomes assessed as formation of 6-(2,5-difluorobenzyl)-2,3-dihydroxy-8-(2-oxo-1,2-dihydropyridin-3-yl)-3,6-dihydro-2H-furo[2,3-e]indole-7-carboxylic acid in presence of water; format: ADME
[13] = system: Liver microsome; assay: Drug metabolism in human liver microsomes assessed as formation of 6-(2,5-difluorobenzyl)-3-hydroxy-2-(methoxyamino)-8-(2-oxo-1,2-dihydropyridin-3-yl)-3,6-dihydro-2H-furo[2,3-e]indole-7-carboxylic acid in presence of NH2OCH3; format: ADME
[14] = system: Liver microsome; assay: Drug metabolism in human liver microsomes assessed as formation of 3-(2,5-Difluoro-benzyl)-1-(2-oxo-1,2-dihydro-pyridin-3-yl)-5b,6a-dihydro-3H-6,7-dioxa-3-aza-cyclopropa[b]-as-indacene-2-carboxylic acid; format: ADME
[15] = AUC (0 to 6 hrs) in cynomolgus monkey at 3 mg/kg, po; format: ADME, organism-based, Macaca fascicularis; set-up: time < 6 hr, dose 3 mg/kg, route oral; details: plasma

| Compound | AUC(0-t) at 6 h [1] [µM·h] | IC50 [2] [nM] | EC50 [3] [nM] | AUC [6] [µM·h] | other results |
| --- | --- | --- | --- | --- | --- |
| Cn1nc(N)c2cc(Cn3c(C(=O)O)c(-c4ccc[nH]c4=O)c4c5occc5c(F)cc43)c(F)cc21 | 7.2 | 6 | 20 | – | – |
| CN(C)CCOC(=O)c1c(-c2ccc[nH]c2=O)c2c3occc3c(F)cc2n1Cc1cc2cn[nH]c2cc1F.O=C(O)C(F)(F)F | – | – | 6 | – | AUC [4]: 222 µM·h; AUC [5]: 33 µM·h |
| O=C(O)c1c(-c2ccc[nH]c2=O)c2c3occc3c(F)cc2n1Cc1cc2[nH]cnc2cc1Cl | 1.2 | 6 | 8 | – | – |
| CCOC(=O)c1c(-c2ccc[nH]c2=O)c2c3occc3c(F)cc2n1Cc1cc2[nH]cnc2cc1Cl | – | – | – | 0.1 | – |
| CN(C)CCOC(=O)c1c(-c2ccc[nH]c2=O)c2c3occc3c(F)cc2n1Cc1cc2[nH]cnc2cc1Cl.O=C(O)C(F)(F)F | – | – | 13 | 0.5 | AUC [7]: 32.5 µM·h; AUC [8]: 14 µM·h; AUC [9]: 208 µM·h |
| O=C(O)c1c(-c2ccc[nH]c2=O)c2c3occc3c(F)cc2n1Cc1cc2cn[nH]c2cc1Cl | 5.1 | 3 | 5 | – | – |
| CC(OC(=O)c1c(-c2ccc[nH]c2=O)c2c3occc3c(F)cc2n1Cc1cc2[nH]cnc2cc1Cl)c1ccccc1 (centres undefined) | – | – | – | 0.3 | AUC [7]: 0.2 µM·h |
| O=C(O)c1c(-c2ccc[nH]c2=O)c2c3occc3c(F)cc2n1Cc1cc2[nH]cnc2cc1F | 7.7 | 3 | 7 | – | – |
| COCCOC(=O)c1c(-c2ccc[nH]c2=O)c2c3occc3c(F)cc2n1Cc1cc2[nH]cnc2cc1Cl | – | – | – | 0.2 | AUC [7]: 1.1 µM·h |
| O=C(O)c1c(-c2ccc[nH]c2=O)c2c3occc3ccc2n1Cc1cc(F)ccc1F | – | 31 | 160 | – | Drug metabolism [10]: Active; Drug metabolism [11]: Active; Drug metabolism [12]: Active; Drug metabolism [13]: Active; Drug metabolism [14]: Active |
| Nc1n[nH]c2cc(Cn3c(C(=O)O)c(-c4ccc[nH]c4=O)c4c5occc5c(F)cc43)c(F)cc12 | 3.6 | 5 | 12 | – | – |
| CC(CN(C)C)OC(=O)c1c(-c2ccc[nH]c2=O)c2c3occc3c(F)cc2n1Cc1cc2[nH]cnc2cc1Cl.O=C(O)C(F)(F)F (centres undefined) | – | – | – | 0.8 | AUC [7]: 32.6 µM·h |
| O=C(O)c1c(-c2ccc[nH]c2=O)c2c3occc3c(F)cc2n1Cc1cc2cn[nH]c2cc1F | 9.3 | 3 | 4 | – | AUC(0-t) at 6 h [15]: 1 µM·h |
| Cc1cc2[nH]ncc2cc1Cn1c(C(=O)O)c(-c2ccc[nH]c2=O)c2c3occc3c(F)cc21 | 2.1 | 3 | 2 | – | – |
